Experiments:
Mus musculus [1] = assay: Toxicity in mouse assessed as effect on autonomic activity at 10 to 30 mg/kg, po by Irwin test; type: organism-based; set-up: dose 10-30 mg/kg, route oral; settings: in vivo
In short: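 Irwin exploratory general behaviour study in male mice; single oral doses of 0, 10 and 30 mg/kg; behavioural, neurologic and autonomic effects observed.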

Mus musculus [2] = assay: Toxicity in mouse assessed as appearance of tremor at 100 mg/kg, po; type: organism-based; set-up: dose 100 mg/kg, route oral; settings: in vivo
In short: (§1)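 Acute oral group toxicity in mice: behavioural side effects scored (social interaction, motility, preconvulsant signs, convulsions, tremor) after single po doses of 30 and 100 mg/kg.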

Mus musculus [3] = assay: Toxicity in mouse assessed as effect on preconvulsion at 30 mg/kg, po; type: organism-based; set-up: dose 30 mg/kg, route oral; settings: in vivo; in short: as §1
[4] = Ratio of AUC (0 to infinity) in brain to plasma in OF1 mouse at 2 mg/kg, iv; type: ADME, organism-based; set-up: dose 2 mg/kg, route intravenous; settings: brain and plasma, read-out: Ratio AUC
[5] = Oral bioavailability in Sprague-Dawley rat at 10 mg/kg; type: ADME, organism-based; settings: in vivo
In short: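 Male Sprague-Dawley rats dosed 2 mg/kg iv in saline (0.5 mg/mL) and 10 mg/kg po in 0.5% MC/0.2% Tween80 (1.0 mg/mL); plasma and brain concentrations followed.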

[6] = AUC (0 to infinity) in Sprague-Dawley rat brain at 10 mg/kg, po; type: ADME, organism-based; set-up: time infinity, dose 10 mg/kg, route oral
In short: (§2)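 Single-dose PK; male OF1 mice and male Sprague-Dawley rats, 2 mg/kg iv and 10 mg/kg po. Mouse vehicles: iv 50% 1-methyl-2-pyrrolidinone in saline (1.0 mg/mL); po 5% DMSO/0.5% MC/0.2% Tween80 (1.0 mg/mL). Rat vehicles: iv saline (0.5 mg/mL); po 0.5% MC/0.2% Tween80 (1.0 mg/mL). Plasma and brain exposure read as AUC0-∞ and t1/2.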

[7] = AUC (0 to infinity) in Sprague-Dawley rat plasma at 10 mg/kg, po; type: ADME, organism-based; set-up: time infinity, dose 10 mg/kg, route oral; in short: as §2
[8] = Elimination half life in Sprague-Dawley rat brain at 2 mg/kg, iv; type: ADME, organism-based; set-up: dose 2 mg/kg, route intravenous; settings: read-out: beta t1/2 (converted); in short: as §2
[9] = Elimination half life in Sprague-Dawley rat plasma at 2 mg/kg, iv; type: ADME, organism-based; set-up: dose 2 mg/kg, route intravenous; settings: read-out: beta t1/2 (converted); in short: as §2
[10] = AUC (0 to infinity) in Sprague-Dawley rat plasma at 2 mg/kg, iv; type: ADME, organism-based; set-up: time infinity, dose 2 mg/kg, route intravenous; in short: as §2
[11] = Tmax in OF1 mouse brain at 10 mg/kg, po; type: ADME, organism-based; set-up: dose 10 mg/kg, route oral
In short: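 Male OF1 mice given 2 mg/kg iv (50% 1-methyl-2-pyrrolidinone in saline, 1.0 mg/mL) and 10 mg/kg po (5% DMSO/0.5% MC/0.2% Tween80, 1.0 mg/mL); plasma and brain exposure measured; B/P ratio from iv AUC.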

[12] = Elimination half life in OF1 mouse brain at 10 mg/kg, po; type: ADME, organism-based; set-up: dose 10 mg/kg, route oral; settings: read-out: beta t1/2 (converted); in short: as §2
[13] = Cmax in OF1 mouse plasma at 10 mg/kg, po; type: ADME, organism-based; set-up: dose 10 mg/kg, route oral
In short: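 Oral PK at 10 mg/kg po in male OF1 mice (vehicle 5% DMSO/0.5% MC/0.2% Tween80, 1.0 mg/mL) and male Sprague-Dawley rats (vehicle 0.5% MC/0.2% Tween80, 1.0 mg/mL). Cmax and tmax taken from plasma and brain concentration–time profiles.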

[14] = Elimination half life in OF1 mouse brain at 2 mg/kg, iv; type: ADME, organism-based; set-up: dose 2 mg/kg, route intravenous; settings: read-out: beta t1/2 (converted); in short: as §2
[15] = AUC (0 to infinity) in OF1 mouse plasma at 2 mg/kg, iv; type: ADME, organism-based; set-up: time infinity, dose 2 mg/kg, route intravenous; in short: as §2
[16] = Drug metabolism in rabbit liver microsomes; type: ADME, Oryctolagus cuniculus, Microsome; settings: read-out: Drug metabolism
Homo sapiens = organism: Homo sapiens; assay: Inhibition of sigma-2 receptor (unknown origin) at 10 uM relative to control
[17] = Mutagenic activity in micronucleus (unknown origin) at 5 to 950 ug/mL in presence of human liver microsomes; type: toxicity
In short: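 In vitro micronucleus test; concentrations 5 to 950 µg/mL, run with and without metabolic activation by human liver microsomes.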

Cc1cc(N2CC[C@H](N3CCC[C@@H]3C)C2)ccc1NC(=O)c1c(C)noc1C
Activity (Mus musculus [1]): Non-toxic
Activity (Mus musculus [2]): Toxic
Activity (Mus musculus [3]): Non-toxic
Kp [4]: 1.6
bioavailability [5]: 56%
AUC(0-inf) [6]: 3400 ng·h/mL
AUC(0-inf) [7]: 3150 ng·h/mL
half-life [8]: 1.8 h
half-life [9]: 1.2 h
AUC(0-inf) [10]: 1100 ng·h/mL
Tmax [11]: 0.17 h
half-life [12]: 4.7 h
Cmax [13]: 1680 ng/mL
half-life [14]: 0.93 h
AUC(0-inf) [15]: 670 ng·h/mL
metabolised [16]: < 5%
inhibition (Homo sapiens): 73%
Activity [17]: Non-toxic
